Data published in ChEMBL document CHEMBL4354843, “Structure-Based Design of a Potent and Selective Covalent Inhibitor for SRC Kinase That Targets a P-Loop Cysteine” (J Med Chem, 2020).

What was measured:
[1] = biological target: Discoidin domain-containing receptor 2 (Homo sapiens) (UniProt Q16832); assay: Binding affinity to wild-type human partial length DDR2 (V555 to E855 residues) expressed in mammalian expression system assessed as residual binding level at 1 uM by Kinomescan method relative to control
Procedure, shortened: (§1)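 Active-site-directed competition binding panel of 468 kinases (KinomeScan), compound at 1 μM. The read-out is kinase remaining bound, given as a percentage of the DMSO control. […]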

[2] = biological target: ALK tyrosine kinase receptor (Homo sapiens) (UniProt Q9UM73); assay: Binding affinity to wild-type human partial length ALK (I1088 to E1409 residues) expressed in mammalian expression system assessed as residual binding level at 1 uM by Kinomescan method relative to control
Chain of ALK tyrosine kinase receptor (Homo sapiens) (Q9UM73 19-1620 limits assumed): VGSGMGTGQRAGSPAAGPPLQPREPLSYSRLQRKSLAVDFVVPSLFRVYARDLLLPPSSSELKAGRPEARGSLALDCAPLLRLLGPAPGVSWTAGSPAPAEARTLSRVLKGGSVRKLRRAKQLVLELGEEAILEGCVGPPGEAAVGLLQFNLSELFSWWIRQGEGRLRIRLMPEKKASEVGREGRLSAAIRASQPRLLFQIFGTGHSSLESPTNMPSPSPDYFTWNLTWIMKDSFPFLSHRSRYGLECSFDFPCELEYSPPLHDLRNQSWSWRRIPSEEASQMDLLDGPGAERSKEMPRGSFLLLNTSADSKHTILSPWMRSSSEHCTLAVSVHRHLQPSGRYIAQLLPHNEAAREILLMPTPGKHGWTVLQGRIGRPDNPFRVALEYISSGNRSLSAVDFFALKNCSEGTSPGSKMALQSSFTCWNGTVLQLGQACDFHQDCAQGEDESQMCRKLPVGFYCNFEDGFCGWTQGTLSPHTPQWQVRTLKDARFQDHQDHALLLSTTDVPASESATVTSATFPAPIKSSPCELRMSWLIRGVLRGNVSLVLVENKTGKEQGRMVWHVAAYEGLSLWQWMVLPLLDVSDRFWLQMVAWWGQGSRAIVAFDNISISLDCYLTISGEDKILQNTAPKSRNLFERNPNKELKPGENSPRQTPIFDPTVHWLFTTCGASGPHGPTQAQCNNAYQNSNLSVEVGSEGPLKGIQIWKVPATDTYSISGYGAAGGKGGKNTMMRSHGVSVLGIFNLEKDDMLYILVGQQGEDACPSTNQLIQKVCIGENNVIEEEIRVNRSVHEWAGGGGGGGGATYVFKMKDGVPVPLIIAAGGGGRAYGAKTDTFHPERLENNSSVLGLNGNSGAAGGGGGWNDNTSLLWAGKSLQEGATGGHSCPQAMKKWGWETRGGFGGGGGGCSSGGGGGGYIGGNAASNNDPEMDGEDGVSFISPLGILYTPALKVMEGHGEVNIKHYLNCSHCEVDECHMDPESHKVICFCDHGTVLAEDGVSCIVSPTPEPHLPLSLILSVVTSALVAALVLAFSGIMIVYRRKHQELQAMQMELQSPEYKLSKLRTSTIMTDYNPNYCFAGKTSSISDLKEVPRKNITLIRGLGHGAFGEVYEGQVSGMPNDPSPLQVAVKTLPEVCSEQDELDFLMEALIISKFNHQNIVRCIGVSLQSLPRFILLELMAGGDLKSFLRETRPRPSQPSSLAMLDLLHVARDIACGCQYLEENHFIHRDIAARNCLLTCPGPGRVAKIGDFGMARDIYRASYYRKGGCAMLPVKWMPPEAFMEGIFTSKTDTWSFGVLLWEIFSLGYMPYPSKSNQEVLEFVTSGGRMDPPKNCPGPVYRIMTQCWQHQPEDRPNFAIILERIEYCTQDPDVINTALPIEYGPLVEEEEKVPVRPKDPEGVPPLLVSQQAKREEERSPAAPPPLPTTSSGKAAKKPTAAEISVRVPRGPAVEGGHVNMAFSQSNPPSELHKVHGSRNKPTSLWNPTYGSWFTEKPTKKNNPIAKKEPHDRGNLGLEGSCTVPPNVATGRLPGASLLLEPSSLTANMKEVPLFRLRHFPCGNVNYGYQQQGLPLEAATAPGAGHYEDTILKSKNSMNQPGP

[3] = biological target: Tyrosine-protein kinase HCK (Homo sapiens, UniProt P08631); assay: Binding affinity to wild-type human full length HCK (M22 to P526 residues) expressed in bacterial expression system assessed as residual binding level at 1 uM by Kinomescan method relative to control
Procedure, shortened: (§2)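 KinomeScan, an active site-directed competition binding panel of 468 kinases. The test compound was at 1 μM. The readout is remaining kinase binding as a percentage of the DMSO control. Scores above 35% were treated as weak binding and not listed.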

[4] = biological target: Myosin light chain kinase (Homo sapiens) (UniProt Q32MK0); assay: Binding affinity to wild-type human partial length MLCK (D488 to K800 residues) expressed in bacterial expression system assessed as residual binding level at 1 uM by Kinomescan method relative to control
[5] = biological target: Mitogen-activated protein kinase kinase kinase 1 (Homo sapiens) (UniProt Q13233); assay: Binding affinity to wild-type human partial length MAP3K1 (L1202 to W1512 residues) expressed in mammalian expression system assessed as residual binding level at 1 uM by Kinomescan method relative to control; procedure, shortened: as §1
[6] = biological target: Tyrosine-protein kinase Fyn (Homo sapiens) (UniProt P06241); assay: Binding affinity to wild-type human partial length FYN (T243 to L534 residues) expressed in bacterial expression system assessed as residual binding level at 1 uM by Kinomescan method relative to control; procedure, shortened: as §1
[7] = biological target: Casein kinase I isoform gamma-1 (Homo sapiens) (UniProt Q9HCP0); assay: Binding affinity to wild-type human partial length CSNK1G1 (T15 to S353 residues) expressed in bacterial expression system assessed as residual binding level at 1 uM by Kinomescan method relative to control
[8] = biological target: RAF proto-oncogene serine/threonine-protein kinase (Homo sapiens) (UniProt P04049); assay: Binding affinity to wild-type human partial length RAF1 (I330 to T640 residues) expressed in bacterial expression system assessed as residual binding level at 1 uM by Kinomescan method relative to control
[9] = biological target: Serine/threonine-protein kinase 38-like (Homo sapiens) (UniProt Q9Y2H1); assay: Binding affinity to wild-type human partial length NDR2 (N34 to E447 residues) expressed in bacterial expression system assessed as residual binding level at 1 uM by Kinomescan method relative to control; procedure, shortened: as §1
Chain of Serine/threonine-protein kinase 38-like (Homo sapiens) (Q9Y2H1 2-464 limits assumed): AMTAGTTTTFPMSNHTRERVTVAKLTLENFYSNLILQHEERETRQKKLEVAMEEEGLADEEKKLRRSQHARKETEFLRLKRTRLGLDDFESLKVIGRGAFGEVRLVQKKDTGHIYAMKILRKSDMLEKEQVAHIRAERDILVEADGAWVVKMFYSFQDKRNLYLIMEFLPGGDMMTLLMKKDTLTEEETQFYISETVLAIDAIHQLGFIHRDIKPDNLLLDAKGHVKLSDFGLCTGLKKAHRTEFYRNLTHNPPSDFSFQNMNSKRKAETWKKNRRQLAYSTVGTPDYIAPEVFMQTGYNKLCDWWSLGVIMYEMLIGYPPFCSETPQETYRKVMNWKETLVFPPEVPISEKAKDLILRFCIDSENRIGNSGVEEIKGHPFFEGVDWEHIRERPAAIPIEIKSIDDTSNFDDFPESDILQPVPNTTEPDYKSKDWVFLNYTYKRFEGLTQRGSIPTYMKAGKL

[10] = biological target: Serine/threonine-protein kinase PLK1 (Homo sapiens) (UniProt P53350); assay: Binding affinity to wild-type human partial length PLK1 (A33 to F325 residues) expressed in mammalian expression system assessed as residual binding level at 1 uM by Kinomescan method relative to control
[11] = biological target: Homeodomain-interacting protein kinase 3 (Homo sapiens) (UniProt Q9H422); assay: Binding affinity to wild-type human partial length HIPK3 (M153 to N562 residues) expressed in mammalian expression system assessed as residual binding level at 1 uM by Kinomescan method relative to control; procedure, shortened: as §1
[12] = biological target: Ephrin type-A receptor 8 (Homo sapiens) (UniProt P29322); assay: Binding affinity to wild-type human partial length EPHA8 (Q608 to C920 residues) expressed in bacterial expression system assessed as residual binding level at 1 uM by Kinomescan method relative to control; procedure, shortened: as §1
[13] = biological target: Serine/threonine-protein kinase Chk2 (Homo sapiens) (UniProt O96017); assay: Binding affinity to wild-type human partial length CHEK2 (S253 to E574 residues) expressed in bacterial expression system assessed as residual binding level at 1 uM by Kinomescan method relative to control; procedure, shortened: as §2
[14] = biological target: Fibroblast growth factor receptor 4 (Homo sapiens) (UniProt P22455); assay: Binding affinity to wild-type human partial length FGFR4 (G402 to E713 residues) expressed in bacterial expression system assessed as residual binding level at 1 uM by Kinomescan method relative to control
Chain of Fibroblast growth factor receptor 4 (Homo sapiens) (P22455 22-802 limits assumed): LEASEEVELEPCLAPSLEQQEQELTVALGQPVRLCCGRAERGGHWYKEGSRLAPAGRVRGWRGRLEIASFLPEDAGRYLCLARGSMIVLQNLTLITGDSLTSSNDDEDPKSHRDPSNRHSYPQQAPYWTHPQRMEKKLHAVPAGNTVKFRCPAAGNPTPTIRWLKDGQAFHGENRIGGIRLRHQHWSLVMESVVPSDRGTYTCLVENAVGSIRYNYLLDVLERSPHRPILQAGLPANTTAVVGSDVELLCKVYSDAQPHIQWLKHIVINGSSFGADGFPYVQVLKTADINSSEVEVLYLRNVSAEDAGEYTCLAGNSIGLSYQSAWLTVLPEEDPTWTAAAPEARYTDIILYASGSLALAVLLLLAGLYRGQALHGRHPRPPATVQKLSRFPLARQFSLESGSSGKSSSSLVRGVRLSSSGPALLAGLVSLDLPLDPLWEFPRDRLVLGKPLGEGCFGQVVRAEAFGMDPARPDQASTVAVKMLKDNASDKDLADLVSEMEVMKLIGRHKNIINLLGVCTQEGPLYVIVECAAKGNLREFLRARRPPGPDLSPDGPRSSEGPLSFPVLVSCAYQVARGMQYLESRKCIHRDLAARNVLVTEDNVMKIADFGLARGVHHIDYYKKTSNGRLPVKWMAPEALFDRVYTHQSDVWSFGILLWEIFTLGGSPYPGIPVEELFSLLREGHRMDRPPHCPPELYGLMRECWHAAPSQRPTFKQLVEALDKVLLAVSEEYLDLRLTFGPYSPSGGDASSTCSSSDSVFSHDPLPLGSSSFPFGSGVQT

[15] = biological target: Rhodopsin kinase GRK1 (Homo sapiens) (UniProt Q15835); assay: Binding affinity to wild-type human full length GRK1 (M1 to S563 residues) expressed in mammalian expression system assessed as residual binding level at 1 uM by Kinomescan method relative to control; procedure, shortened: as §2
[16] = biological target: Serine/threonine-protein kinase pim-2 (Homo sapiens) (UniProt Q9P1W9); assay: Binding affinity to wild-type human partial length PIM2 (M1 to E291 residues) expressed in bacterial expression system assessed as residual binding level at 1 uM by Kinomescan method relative to control
Chain of Serine/threonine-protein kinase pim-2 (Homo sapiens) (Q9P1W9 whole entry, looked up, the tested form may be a part): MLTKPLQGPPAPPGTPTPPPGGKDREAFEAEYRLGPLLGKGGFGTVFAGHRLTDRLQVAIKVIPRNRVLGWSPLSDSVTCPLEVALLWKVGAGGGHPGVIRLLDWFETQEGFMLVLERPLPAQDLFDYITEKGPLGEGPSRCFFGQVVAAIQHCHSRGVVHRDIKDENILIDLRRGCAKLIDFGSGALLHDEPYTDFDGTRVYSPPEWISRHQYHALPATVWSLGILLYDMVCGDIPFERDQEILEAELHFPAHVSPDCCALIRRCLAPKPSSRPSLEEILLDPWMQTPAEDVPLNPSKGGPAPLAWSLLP

[17] = biological target: Mitogen-activated protein kinase kinase kinase 2 (Homo sapiens) (UniProt Q9Y2U5); assay: Binding affinity to wild-type human partial length MAP3K2 (S315 to H619 residues) expressed in mammalian expression system assessed as residual binding level at 1 uM by Kinomescan method relative to control; procedure, shortened: as §1
[18] = biological target: Proto-oncogene tyrosine-protein kinase ROS (Homo sapiens) (UniProt P08922); assay: Binding affinity to wild-type human partial length ROS1 (A1921 to N2240 residues) expressed in bacterial expression system assessed as residual binding level at 1 uM by Kinomescan method relative to control
[19] = biological target: Cyclin-dependent kinase 9 (Homo sapiens) (UniProt P50750); assay: Binding affinity to wild-type human full length CDK9 (M1 to F372 residues) expressed in bacterial expression system assessed as residual binding level at 1 uM by Kinomescan method relative to control
Procedure, shortened: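 Active-site-directed KinomeScan competition binding panel covering 468 kinases, compound tested at 1 μM. Each readout is the kinase signal remaining with compound, expressed as a percentage of the DMSO control. […]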

[20] = biological target: Hepatocyte growth factor receptor (Homo sapiens) (UniProt P08581); assay: Binding affinity to wild-type human partial length MET (D1010 to S1367 residues) expressed in bacterial expression system assessed as residual binding level at 1 uM by Kinomescan method relative to control
Chain of Hepatocyte growth factor receptor (Homo sapiens) (P08581 whole entry, the tested form may be a part): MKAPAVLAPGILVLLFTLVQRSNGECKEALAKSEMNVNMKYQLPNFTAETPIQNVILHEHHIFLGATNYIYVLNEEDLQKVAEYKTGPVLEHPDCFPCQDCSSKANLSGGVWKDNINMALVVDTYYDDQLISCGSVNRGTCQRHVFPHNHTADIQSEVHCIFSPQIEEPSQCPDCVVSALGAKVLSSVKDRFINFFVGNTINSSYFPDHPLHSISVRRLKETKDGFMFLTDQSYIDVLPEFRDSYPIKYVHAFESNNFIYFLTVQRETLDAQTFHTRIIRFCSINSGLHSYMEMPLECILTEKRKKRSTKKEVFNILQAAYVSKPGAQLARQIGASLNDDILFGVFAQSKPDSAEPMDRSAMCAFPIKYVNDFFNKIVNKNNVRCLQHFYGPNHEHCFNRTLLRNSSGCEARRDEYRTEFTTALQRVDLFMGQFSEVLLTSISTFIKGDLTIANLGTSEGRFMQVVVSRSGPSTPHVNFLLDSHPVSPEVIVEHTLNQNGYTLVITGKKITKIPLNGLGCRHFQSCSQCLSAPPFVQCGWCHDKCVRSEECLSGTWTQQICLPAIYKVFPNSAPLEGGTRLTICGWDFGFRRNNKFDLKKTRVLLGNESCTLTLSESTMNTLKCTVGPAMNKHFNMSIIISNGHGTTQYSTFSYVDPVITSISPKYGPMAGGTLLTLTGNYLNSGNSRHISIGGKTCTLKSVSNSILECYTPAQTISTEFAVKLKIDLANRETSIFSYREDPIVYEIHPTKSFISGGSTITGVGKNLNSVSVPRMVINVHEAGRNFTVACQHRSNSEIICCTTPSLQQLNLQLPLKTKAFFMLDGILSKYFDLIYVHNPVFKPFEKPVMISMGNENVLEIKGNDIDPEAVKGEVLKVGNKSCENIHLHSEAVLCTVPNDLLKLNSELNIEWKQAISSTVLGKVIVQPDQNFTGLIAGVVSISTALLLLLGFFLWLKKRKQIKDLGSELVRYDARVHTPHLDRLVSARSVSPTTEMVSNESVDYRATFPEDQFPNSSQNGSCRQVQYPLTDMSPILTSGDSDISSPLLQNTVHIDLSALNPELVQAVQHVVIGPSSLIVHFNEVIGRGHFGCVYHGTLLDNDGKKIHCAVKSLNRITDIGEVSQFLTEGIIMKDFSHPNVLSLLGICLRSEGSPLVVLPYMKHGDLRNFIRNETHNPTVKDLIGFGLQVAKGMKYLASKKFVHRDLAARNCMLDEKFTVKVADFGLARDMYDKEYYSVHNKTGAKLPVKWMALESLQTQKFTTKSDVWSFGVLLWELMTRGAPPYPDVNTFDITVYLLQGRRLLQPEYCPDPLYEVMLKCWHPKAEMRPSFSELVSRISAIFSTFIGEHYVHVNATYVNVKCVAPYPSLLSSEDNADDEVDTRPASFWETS

[21] = biological target: Receptor-interacting serine/threonine-protein kinase 2 (Homo sapiens) (UniProt O43353); assay: Binding affinity to wild-type human partial length RIPK2 (M1 to K310 residues) expressed in bacterial expression system assessed as residual binding level at 1 uM by Kinomescan method relative to control
Chain of Receptor-interacting serine/threonine-protein kinase 2 (Homo sapiens) (O43353 whole entry, the tested form may be a part): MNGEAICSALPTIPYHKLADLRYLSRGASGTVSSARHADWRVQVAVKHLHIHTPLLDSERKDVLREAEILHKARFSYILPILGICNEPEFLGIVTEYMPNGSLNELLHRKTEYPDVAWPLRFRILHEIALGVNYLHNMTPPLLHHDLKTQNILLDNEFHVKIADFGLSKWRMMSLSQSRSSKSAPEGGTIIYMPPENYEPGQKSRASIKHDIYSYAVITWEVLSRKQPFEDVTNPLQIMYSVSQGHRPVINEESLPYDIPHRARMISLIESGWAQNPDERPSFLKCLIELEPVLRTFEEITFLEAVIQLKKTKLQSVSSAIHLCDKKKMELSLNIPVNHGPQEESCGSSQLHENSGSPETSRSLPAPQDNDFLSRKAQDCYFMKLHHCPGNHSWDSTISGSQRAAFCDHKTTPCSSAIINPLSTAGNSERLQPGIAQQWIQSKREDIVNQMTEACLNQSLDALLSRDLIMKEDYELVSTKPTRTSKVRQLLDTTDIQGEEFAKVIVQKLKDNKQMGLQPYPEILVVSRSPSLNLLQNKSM

[22] = biological target: Calcium/calmodulin-dependent protein kinase type II subunit beta (Homo sapiens) (UniProt Q13554); assay: Binding affinity to wild-type human partial length CAMK2B (M1 to Q380 residues) expressed in bacterial expression system assessed as residual binding level at 1 uM by Kinomescan method relative to control

## C=CC(=O)Nc1ccccc1Nc1nc(Nc2ccc(N3CCN(C)CC3)cc2)ncc1C(=O)Nc1c(C)cccc1Cl
[1]
  Activity: 26%
[2]
  Activity: 100%
[3]
  Activity: 0.8%
[4]
  Activity: 100%
[5]
  Activity: 99%
[6]
  Activity: 2%
[7]
  Activity: 100%
[8]
  Activity: 100%
[9]
  Activity: 93%
[10]
  Activity: 100%
[11]
  Activity: 99%
[12]
  Activity: 1%
[13]
  Activity: 90%
[14]
  Activity: 100%
[15]
  Activity: 69%
[16]
  Activity: 95%
[17]
  Activity: 94%
[18]
  Activity: 100%
[19]
  Activity: 100%
[20]
  Activity: 100%
[21]
  Activity: 100%
[22]
  Activity: 100%
